According to ChEMBL document CHEMBL4513216, “Probing the Open Global Health Chemical Diversity Library for Multistage-Active Starting Points for Next-Generation Antimalarials” (ACS Infect Dis, 2020):

Test: Toxicity liver stage against HepG2, at 10uM
Assay type: cell-based
Set-up: test concentration 10 uM, cell line HepG2-A16-CD81EGFP
Conditions: human, HepG2-A16-CD81EGFP cells; read-out: INHIBITION
In short: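 Uninfected HepG2-A16-CD81EGFP cells, 3 × 10^3 per well, 1536-well, plated on prespotted compound at 10 μM final, parasite-free screening media added to match infected plates; puromycin 10 μM positive, DMSO 0.5% negative; run in parallel with 48 h PbLuc assay at 37 °C, 5% CO2; viability by CellTiter-Glo luminescence, normalized to controls.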

| SMILES | cytotoxicity at 10 µM |
| --- | --- |
| Cc1ccccc1C(N)c1ccncc1 (stereo unspecified) | -0.871% |
| Cc1ccc([C@]2(O)CC[C@H]3CN(Cc4cc(C)c(O)c(C)c4)C[C@H]32)nc1 | -6.72% |
| CCC(O)CN1CCN(C(=O)Cc2ccc(C)nc2)CC1 (stereo unspecified) | -9.24% |
| CN(Cc1ccccc1)C1(C(=O)NC(C)(C)CO)Cc2ccccc2C1 | 0.603% |
| N#Cc1cc2cc(Cl)cnc2nc1O | 4.29% |
| Cc1cc(=O)n2nc(Oc3ccc(C#N)cc3Cl)sc2n1 | 1.15% |
| N#Cc1ccc(C(=O)N(C2CC2)C2CC(=O)NC2=O)cc1 (stereo unspecified) | -4.64% |
| Fc1cnc(NCC2Cn3nnc(-c4ccccc4)c3CO2)nc1 (stereo unspecified) | -64.7% |
| CCn1c(C)cc(C(=O)N2CCCC(C(=O)c3nccn3C)C2)c1C (stereo unspecified) | 6.27% |
| Cc1cc2n(n1)CC(CNC1CCN(c3ccc(F)cc3)CC1)CN2 (stereo unspecified) | -10.3% |
| CCS(=O)(=O)NCC1Cn2nnc(-c3cccc(C)c3)c2CO1 (stereo unspecified) | -120% |
| O=C(Cc1ccccn1)N1C[C@H]2CC[C@@H](C1)N(Cc1ccccc1)C2=O | -13% |
| CC(=O)N1CCCN(C(C(=O)O)c2ccc(C)cc2C)CC1 (stereo unspecified) | -3.98% |
| COCCNC(=O)NCCc1cccc(OC)c1O | 9.31% |
| COc1cccc(CN2C[C@@H]3CC[C@@](O)(c4ccccn4)[C@@H]3C2)c1OC | -9.94% |
| Cc1c(CN2CCc3[nH]cnc3C2C(=O)O)[nH]c2ccc(F)cc12 (stereo unspecified) | -4.23% |
| Cc1c(Cl)cc(C(=O)N(CCO)Cc2nccn2C)cc1Cl | 2.66% |
| CCNC(=O)CN(CC)C(=O)c1csc(Cc2ccccc2F)n1 | 7.6% |
| CN(C)C(=O)CN1CCC2(CCCN(Cc3ccsc3)C2)C1=O (stereo unspecified) | -106% |
| CN(CC1COc2ccccc2O1)C(=O)C1=NN(C)C(=O)CC1 (stereo unspecified) | -52.2% |
| CCc1c(O)nc(SCC(=O)c2ccccc2)n(-c2ccccc2)c1=O | 3.19% |
| O=C(c1cnccn1)N1C[C@H]2CC[C@@H](C1)N(S(=O)(=O)c1cccnc1)C2 | -2.03% |
| CCSC1=Nc2c(cnn2-c2ccc(Cl)cc2)C2=NCCCN12 | 8.49% |

| SMILES | cytotoxicity at 10 µM |
| --- | --- |
| CCC(=O)N1CCOC(c2cc(Nc3nncs3)cc(C)n2)C1 (stereo unspecified) | 5.67% |
| Cn1nc(Cn2ccnc2)c2c1CN(c1nccs1)C2 | 3.61% |
| Cc1cc(C)c2nc(CN3CCC(N4CCOCC4)CC3)cc(O)c2c1 | -0.173% |
| O=C(Cn1ccnc1)N1C[C@@H]2CC[C@H](Oc3ccccc3F)[C@@H]2C1 | -28.9% |
| Cc1ccc(=O)n(Cc2nc(C(C)OCC(C)C)no2)n1 (stereo unspecified) | -3.21% |
| F[C@@H]1CN(CC2CC2)C[C@@H]1OCc1nc2ncccc2[nH]1 | 5.52% |
| O=C(c1cc[nH]n1)N1CCc2ncnc(NCc3ccccn3)c2CC1 | -10.5% |
| CCOC(=O)N1CCNC(c2cccs2)C1 (stereo unspecified) | -147% |
| CCNC(=O)[C@@H]1C[C@@H](NC(=O)c2ccsc2)CN1CCCSC | -117% |
| COc1ccc(-n2nnc(C(=O)NCC3CCCCC3)n2)cc1 | 1.01% |
| Cc1ccsc1CN(CCN(C)C)C(=O)c1ccccc1C#N | -119% |
| Cn1cc(C[C@H]2[C@H](N3CCOCC3)CCN2C2CCOCC2)cn1 | 5.13% |
| O=C(CSCCN1CCOCC1)N1CCCCCC1 | 10.4% |
| CCC(O)CN1CCN(C(=O)Cc2ccc(OC)cc2OC)CC1 (stereo unspecified) | -23.8% |
| COc1cccc(F)c1CN1CCC(c2nc(C)cc(C)n2)C1 (stereo unspecified) | 6.83% |
| CS(=O)(=O)c1ccc(Cl)c(C(=O)NCCC2=CCCCC2)c1 | 8.17% |
| CCC(=O)NCC(c1ccc(SC)cc1)N1CCc2sccc2C1 (stereo unspecified) | 4.05% |
| CC(C(=O)N1CCOCC1)n1cc(Br)cn1 (stereo unspecified) | 14.1% |
| Cc1ccc(CN(CCCn2ccnc2)Cc2cnc(N(C)C)nc2)s1 | -12.6% |
| OCCn1cc(CN2CCN(CCOCC(F)(F)F)CC2)cn1 | -10.7% |
| CCCc1ccc(S(=O)(=O)NC2(CC(N)=O)CCC2)cc1 | 17.9% |
| Cn1ccnc1CN1CCN(CC(O)c2ccc(F)c(F)c2)CC1 (stereo unspecified) | -12.9% |
| COc1ccc(Cl)cc1NCCC(=O)NCCNc1cnccn1 | -10.3% |

| SMILES | cytotoxicity at 10 µM |
| --- | --- |
| CCC(CC)N(Cc1ccc2c(c1)OCO2)C(=O)c1ccc(=O)n(C)c1 | 9.06% |
| Cc1cccnc1NC(=O)C1CCCN(c2cccc(C(F)(F)F)n2)C1 (stereo unspecified) | 4.95% |
| N#Cc1cccnc1NCCNC(=O)N1CCCC(N2CCCC2)C1 (stereo unspecified) | 7.61% |
| O=C(c1cccs1)N1CCC(O)(CN2CCc3ccccc3C2)C1 (stereo unspecified) | 1.49% |
| Cc1n[nH]c(CN2CCN(C(=O)C3CCC3)[C@@H]3CS(=O)(=O)C[C@@H]32)n1 | -10.8% |
| O=C(Nc1cn[nH]c1)NC1CCN(c2ccccc2OC(F)F)C1 (stereo unspecified) | 26.1% |
| Cc1noc(C)c1CCC(=O)N(C)C(C)c1cccs1 (stereo unspecified) | 7.93% |
| O=C(N[C@@H]1CCN(C(=O)c2cc[nH]c2)C[C@H]1O)c1ccccn1 | 5.89% |
| CNC(=O)c1cc2c(nc1NCC(C)C)CCN(S(C)(=O)=O)CC2 | -161% |
| CSc1ccsc1C(=O)NC(Cc1ccccc1)C(N)=O (stereo unspecified) | -5.24% |
| CCNC(=O)c1cnc(Cc2ccc(F)cc2)s1 | 4.44% |
| CCOc1ccc(C(=O)Nc2c(C)nc3ccccn3c2=O)cc1 | 11.9% |
| CCn1ncc2c1NC(=O)CC2c1cnc(NCc2ccccc2)nc1 (stereo unspecified) | -6.27% |
| CSCc1cccc(S(=O)(=O)NCc2cnn(C)c2C)c1 | 13.7% |
| CCc1ccc(C(=O)NCc2ccnc(N3CCN(C)CC3)c2)o1 | -9.07% |
| CN(C)c1ncc2c(n1)C1(CCN(CC3CC3)C1)COC2 (stereo unspecified) | -12.9% |
| COc1ccc(CCC(=O)N2CCCC(n3cncn3)C2)cc1 (stereo unspecified) | -21% |
| CCN1CCN(C2CCN(Cc3ncc(C(C)(C)C)o3)CC2)C1=O | 2.05% |
| CN(C)[C@@H]1CCN(C(=O)Cc2cccs2)[C@H]1Cc1cnn(C)c1 | -72.2% |
| O=C(Nc1c(F)cccc1Oc1ccccc1)C1CCS(=O)(=O)C1 (stereo unspecified) | 1.91% |
| COc1cccc2c1OCC(C(=O)NCc1c(C)noc1C)C2 (stereo unspecified) | -15.5% |
| CCOCC(O)CN1CCN(C(=O)C(C)(C)CC)CC1 (stereo unspecified) | -20.7% |
| Cc1ncnc2c1CCN(C(=O)c1ccncc1F)CC2 | -71.1% |

| SMILES | cytotoxicity at 10 µM |
| --- | --- |
| COc1ccc(-n2cccn2)c(CN2CCC(O)(CO)CC2)c1 | 3.4% |
| CCc1noc(C2CCCCN2C(=O)c2ccccc2)n1 (stereo unspecified) | -2.38% |
| O=C(NCc1cccc(C(F)(F)F)c1)C(c1cccnc1)N1CCCC1 (stereo unspecified) | 6.63% |
| Cc1cc(NC(=O)NCC2CCOC2)no1 (stereo unspecified) | 4.43% |
| Cn1cc(CN2CCCC3(CCN(C(=O)c4ccccn4)C3)C2)cn1 (stereo unspecified) | -66.9% |
| Cc1ccc(CN2CC[C@@H]3[C@@H](CO[C@H]3CN3CCN(C)CC3)C2)cc1 | -2.74% |
| COc1ccc(C(=O)NS(C)(=O)=O)cc1-c1ccccc1 | -0.0142% |
| CCc1onc(C)c1C(=O)N1CCN(c2ncc3c(n2)CCOC3)CC1 | 0.0912% |
| COCCS(=O)(=O)Cc1csc(NC(C)=O)n1 | -2.93% |
| CCN1CC2(CC1=O)CN(C(C)=O)CCN(C(=O)NC(C)C)C2 (stereo unspecified) | 8.95% |
| Cc1noc(C)c1CNc1c(N2CCCC2)cccc1N1CCCC1 | 6.17% |
| Cc1nn(-c2ccccc2)c2nc(C(C)(C)CN3CCN(C)CC3)[nH]c12 | -2.13% |
| c1csc(CCNC2CCc3ncnn3C2)c1 (stereo unspecified) | 17.3% |
| O=C(c1cc2c([nH]c1=O)CCC2)N1CCCC1c1cccnc1 (stereo unspecified) | -5.79% |
| Cc1cnc(CN2CCCC2c2cnn(C)c2)cn1 (stereo unspecified) | 0.35% |
| Cc1ccc(C(=O)N2CC[C@H]3[C@H]2CCN3CC2CCOCC2)cc1F | -83.3% |
| Nc1c(C(=O)C2CCCN(C(=O)C3CC3)C2)cnn1-c1ccc(F)cc1 (stereo unspecified) | 6.12% |
| CCc1nc(CN(CCc2ccccc2)C2CCN(C)CC2)no1 | -0.355% |
| CC(=O)NC1CCN(C(=O)Nc2ccc(SC(F)F)cc2)CC1 | -6.91% |
| O=C(NCCn1ccc(-c2ccncc2)n1)c1ccncc1 | -19.1% |
| Cc1ccc(C(=O)N2C[C@H]3CC[C@@H](C2)N(Cc2ccccc2)C3)cn1 | -140% |
| CCOC(C)c1noc(CN2CCN(c3ccncc3)CC2)n1 (stereo unspecified) | -10.6% |
| Cc1nc2cc(-c3nccn3C)nn2c(N2CCCC(O)C2)c1C (stereo unspecified) | 2.92% |

| SMILES | cytotoxicity at 10 µM |
| --- | --- |
| Cc1ccc(F)c2c1CCCN2C(=O)c1cn(CC(=O)N(C)C)nn1 | -0.367% |
| COc1cccc(CN2CCC(c3nn(CCN)c4nccnc34)C2)c1 (stereo unspecified) | -24.7% |
| Cc1cc(C(F)(F)F)nn1CC(C)C(=O)NC(C)C (stereo unspecified) | 10% |
| CCc1nc(CN(C)CC(c2cccs2)N2CCOCC2)no1 (stereo unspecified) | -2.36% |
| CCOc1ccc(CCCC(=O)N2CC[C@H](NC(C)=O)C2)cc1C | -16% |
| O=c1c2cc3c(cc2nnn1Cc1ccccc1)OCCO3 | 7.38% |
| CC(C)C(=O)N1CCC12CCCN(C(=O)c1ccnnc1)C2 (stereo unspecified) | 7.8% |
| CCC(=O)Nc1ccc2c(c1)CN(C(=O)c1ccco1)CC2 | 5.84% |
| CCc1cnccc1C(=O)NC1CCN(Cc2ccccc2F)CC1 | -4.35% |
| O=C(C1CC1)N1CCCCCC1C1CCN(c2ncccn2)CC1 (stereo unspecified) | -9.56% |
| Cc1noc(C(C)C)c1C(=O)N1CCC(n2cccn2)CC1 | -4.32% |
| CCc1cc(N[C@@H](CO)C(N)=O)n2nc(C)c(C)c2n1 | -13.4% |
| Cc1ccc(-c2noc(CCC(=O)NC(C)Cn3cccn3)n2)cc1 (stereo unspecified) | 8.41% |
| Cc1nc2ccnn2c(C)c1CCC(=O)N1CCSCC1 | -4.24% |
| CN(C)Cc1ccnc(C2CCCN2Cc2ccncc2)n1 (stereo unspecified) | 1.36% |
| Cn1cc(C[C@H]2[C@H](O)CCN2Cc2ccncc2)cn1 | -78.5% |
| Cn1c(CS(=O)(=O)Cc2ccc(Cl)cc2)cc(=O)n(C)c1=O | 5.59% |
| CCC(C)N(Cc1cccnc1)C(=O)c1ccc(OC)cc1O (stereo unspecified) | 8.65% |
| CCOCc1nn(C)c2c1CN(Cc1cccs1)CC2 | -101% |
